The term MIC denotes the smallest concentration in the dilution series that meets the test's criterion for growth inhibition. Low readings indicate a more susceptible organism, high ones a less susceptible organism. The term inhibition denotes the drop in the measured response relative to a control, in per cent. A high value points to strong suppression. Broadly, the ED50 is the midpoint of the dose-response relation.

Data on seven compounds can be found in ChEMBL document CHEMBL1128519, “Semisynthetic chemical modification of the antifungal lipopeptide echinocandin B (ECB): structure-activity studies of the lipophilic and geometric parameters of polyarylated acyl analogs of ECB” (J Med Chem, 1995).

Values after ≈ are worked out from the molar mass of the structure shown. Numbered stars: 1 amine (or outer) side, 2 acyl side, 3 side chain; on linkers, the order of the positions; unused ones are H or OH. Bridge positions count the residues as written; N and C are the ends. Square brackets hold non-standard residues; d marks the D form. Peptide text beside a SMILES is read from it. * marks the point of attachment. pTerphenylCO(4''-OnC5H11) = CCCCCOc1ccc(-c2ccc(-c3ccc(C(=O)*)cc3)cc2)cc1; Orn(4R-OH,5R-OH) = O=C([C@H](C[C@@H](O)[C@@H](O)N[*:3])N[*:1])[*:2]; Benzoyl(4-(biphenyl-4-yl)) = O=C(c1ccc(-c2ccc(-c3ccccc3)cc2)cc1)*; hTyr(3S-OH,4S-OH) = N[C@H](C(=O)O)[C@H](O)[C@@H](O)c1ccc(O)cc1; Benzoyl(4-(4-OctO-Ph)) = CCCCCCCCOc1ccc(-c2ccc(C(=O)*)cc2)cc1; X6 = CCCCOCCOc1ccc(-c2ccc(-c3ccc(C(=O)*)cc3)cc2)cc1; Pro(3S-OH,4S-Me) = C[C@H]1CN[C@H](C(=O)O)[C@H]1O; Benzoyl(4-octyloxy) = CCCCCCCCOc1ccc(C(=O)*)cc1; X8 = O=C(c1ccc(-c2ccc(C#Cc3ccccc3)cc2)cc1)*; X9 = CCCCCCCCCCOc1ccc2cc(C(=O)*)ccc2c1; Hyp = O=C(O)[C@@H]1C[C@@H](O)CN1

The subject of assay [1] is Candida albicans. As to the kind of experiment: Antifungal activity against Candida albicans. It is filed as functional. In short, it runs like this: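 Broth microdilution, C. albicans A26 (ATCC 62342) grown on Sabouraud dextrose agar at 35 °C; inoculum 1 × 10^5 conidia/mL in antibiotic 3 broth. Compounds dissolved at 1.0 mg/mL in methanol, 2-fold serial dilutions from 80 µg/mL, duplicate. Read after 48 h at 35 °C. MIC = lowest concentration completely inhibiting visible growth.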

The target in assay [2] is Beta-1,3-glucan synthase (Candida albicans) (UniProt O13428). As to the kind of experiment: In vitro inhibition of glucan synthase obtained from Candida albicans at a concentration of 10 ug/mL. In short, it runs like this:
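Purified, solubilized β-(1,3)-D-glucan synthase prepared from C. albicans. Percent inhibition measured at 10 µg/mL compound, single determination.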

Assay [3] has as its system Candida albicans. Description: In vivo antifungal activity administered intraperitoneally against Candida albicans infections in mice. In kind it is functional. The settings on record: ip. The essentials:
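Male ICR mice (18-20 g), X-irradiated with 400 r 24 h before iv tail-vein infection with 2 × 10^6 C. albicans A26 cells in saline. Compounds suspended in β-cyclodextrin, given parenterally at 0, 4, 24 and 48 h post-infection. 10 mice per dose, top dose 10 mg/kg with 2-fold dilutions down to 0.039 mg/kg. 7-day survival; ED50 by Reed-Muench.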

Assay [4] relates to Candida albicans. As to the kind of experiment: In vivo antifungal activity administered orally against Candida albicans infections in mice. In kind it is functional. The settings on record: po. In short, it runs like this: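 X-irradiated (400 r, 24 h prior) male ICR mice infected iv with 2 × 10^6 C. albicans A26 cells. Oral gavage in cremophor (5%)/linoleic acid (8%)/water vehicle, b.i.d. × 4 starting immediately post-infection. 10 mice per dose level. Study ends at day 7; ED50 = dose giving 50% survival, by Reed-Muench.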

Sequence of Beta-1,3-glucan synthase (Candida albicans) (O13428 as listed by the source): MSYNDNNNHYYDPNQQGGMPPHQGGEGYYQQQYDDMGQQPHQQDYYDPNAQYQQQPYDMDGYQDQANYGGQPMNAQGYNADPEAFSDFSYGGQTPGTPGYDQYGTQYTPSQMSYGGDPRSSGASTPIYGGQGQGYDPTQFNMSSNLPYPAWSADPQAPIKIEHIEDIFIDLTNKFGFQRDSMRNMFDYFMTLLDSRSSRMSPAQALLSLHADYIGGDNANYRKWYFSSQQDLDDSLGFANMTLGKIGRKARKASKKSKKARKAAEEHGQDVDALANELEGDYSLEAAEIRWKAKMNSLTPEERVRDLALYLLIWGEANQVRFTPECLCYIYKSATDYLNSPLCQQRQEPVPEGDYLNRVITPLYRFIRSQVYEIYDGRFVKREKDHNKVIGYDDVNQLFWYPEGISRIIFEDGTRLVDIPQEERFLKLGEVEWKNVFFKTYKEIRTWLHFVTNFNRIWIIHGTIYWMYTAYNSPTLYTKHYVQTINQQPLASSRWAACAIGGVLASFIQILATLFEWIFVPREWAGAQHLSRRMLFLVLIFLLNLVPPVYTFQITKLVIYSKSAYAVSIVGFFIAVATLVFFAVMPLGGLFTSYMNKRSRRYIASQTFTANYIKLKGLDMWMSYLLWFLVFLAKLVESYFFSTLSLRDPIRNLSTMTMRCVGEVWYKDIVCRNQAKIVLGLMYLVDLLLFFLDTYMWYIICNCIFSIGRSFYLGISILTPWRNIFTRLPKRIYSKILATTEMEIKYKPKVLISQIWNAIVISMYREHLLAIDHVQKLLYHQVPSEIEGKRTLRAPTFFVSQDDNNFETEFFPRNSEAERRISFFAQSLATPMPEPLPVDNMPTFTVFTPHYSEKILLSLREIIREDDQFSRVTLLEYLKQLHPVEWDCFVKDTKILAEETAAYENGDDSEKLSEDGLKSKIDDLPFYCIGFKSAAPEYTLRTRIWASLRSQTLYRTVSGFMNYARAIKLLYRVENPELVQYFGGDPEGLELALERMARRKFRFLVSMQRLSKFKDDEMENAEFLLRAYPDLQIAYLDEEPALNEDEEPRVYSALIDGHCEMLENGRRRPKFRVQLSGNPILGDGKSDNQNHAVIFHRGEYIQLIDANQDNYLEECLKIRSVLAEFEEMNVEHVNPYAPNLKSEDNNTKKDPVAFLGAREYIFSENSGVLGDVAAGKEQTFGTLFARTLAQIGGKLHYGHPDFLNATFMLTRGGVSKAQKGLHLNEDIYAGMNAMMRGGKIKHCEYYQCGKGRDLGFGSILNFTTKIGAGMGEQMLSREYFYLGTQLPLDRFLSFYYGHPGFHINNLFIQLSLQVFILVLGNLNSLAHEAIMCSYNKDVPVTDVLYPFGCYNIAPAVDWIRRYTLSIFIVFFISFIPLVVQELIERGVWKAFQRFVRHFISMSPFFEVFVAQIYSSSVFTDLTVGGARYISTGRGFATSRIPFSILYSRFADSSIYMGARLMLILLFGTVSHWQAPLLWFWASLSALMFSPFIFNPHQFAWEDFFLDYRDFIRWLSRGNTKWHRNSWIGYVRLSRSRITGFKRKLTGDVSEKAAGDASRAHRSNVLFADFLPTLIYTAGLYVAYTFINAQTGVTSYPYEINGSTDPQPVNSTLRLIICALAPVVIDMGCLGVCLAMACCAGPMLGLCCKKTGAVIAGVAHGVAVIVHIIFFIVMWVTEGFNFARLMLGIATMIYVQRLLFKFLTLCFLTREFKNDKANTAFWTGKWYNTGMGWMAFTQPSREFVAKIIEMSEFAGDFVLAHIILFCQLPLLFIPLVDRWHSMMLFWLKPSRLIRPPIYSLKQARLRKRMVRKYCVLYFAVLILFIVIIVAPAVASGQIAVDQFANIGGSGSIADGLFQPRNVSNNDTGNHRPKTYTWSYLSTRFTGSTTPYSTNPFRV

`CCCCOCCOc1ccc(-c2ccc(-c3ccc(C(=O)N[C@H]4C[C@@H](O)[C@@H](O)NC(=O)[C@@H]5[C@@H](O)[C@@H](C)CN5C(=O)[C@H]([C@@H](C)O)NC(=O)[C@H]([C@H](O)[C@@H](O)c5ccc(O)cc5)NC(=O)[C@@H]5C[C@@H](O)CN5C(=O)[C@H]([C@@H](C)O)NC4=O)cc3)cc2)cc1` (X6-[Orn(4R-OH,5R-OH)]T[Hyp][hTyr(3S-OH,4S-OH)]T[Pro(3S-OH,4S-Me)]; lactam 1-C) registered an MIC with Candida albicans [1] of 0.03 µg/mL (≈ 0.0256 µM). The compound further had an inhibition in assay [2] of 80.1%. The ED50 in the assay on Candida albicans [3] was 0.3 mg/kg; with Candida albicans [4], 13.6 mg/kg.
Regarding `C[C@@H](O)[C@@H]1NC(=O)[C@H]([C@H](O)[C@@H](O)c2ccc(O)cc2)NC(=O)[C@@H]2C[C@@H](O)CN2C(=O)[C@H]([C@@H](C)O)NC(=O)[C@@H](NC(=O)c2ccc(-c3ccc(C#Cc4ccccc4)cc3)cc2)C[C@@H](O)[C@@H](O)NC(=O)[C@@H]2[C@@H](O)[C@@H](C)CN2C1=O` (X8-[Orn(4R-OH,5R-OH)]T[Hyp][hTyr(3S-OH,4S-OH)]T[Pro(3S-OH,4S-Me)]; lactam 1-C), it took 0.039 µg/mL (≈ 0.0362 µM) to inhibit growth in the assay on Candida albicans [1] (MIC). This compound also had an inhibition in assay [2] of 75.8%. For the same compound, the results for the median effective dose (ED50) in the assay with Candida albicans [3] and in the assay with Candida albicans [4] were 0.6 mg/kg and 18.8 mg/kg, respectively.
For the compound `CCCCCCCCCCOc1ccc2cc(C(=O)N[C@H]3C[C@@H](O)[C@@H](O)NC(=O)[C@@H]4[C@@H](O)[C@@H](C)CN4C(=O)[C@H]([C@@H](C)O)NC(=O)[C@H]([C@H](O)[C@@H](O)c4ccc(O)cc4)NC(=O)[C@@H]4C[C@@H](O)CN4C(=O)[C@H]([C@@H](C)O)NC3=O)ccc2c1` (X9-[Orn(4R-OH,5R-OH)]T[Hyp][hTyr(3S-OH,4S-OH)]T[Pro(3S-OH,4S-Me)]; lactam 1-C), in the assay with Candida albicans [1], 0.005 µg/mL (≈ 0.00451 µM) was the least that counted as inhibitory (MIC). The same compound gave an inhibition in assay [2] of 82.2%. In addition, the ED50 is 1.6 mg/kg in the assay on Candida albicans [3] and 46.1 mg/kg with Candida albicans [4].
For the compound `CCCCCCCCOc1ccc(-c2ccc(C(=O)N[C@H]3C[C@@H](O)[C@@H](O)NC(=O)[C@@H]4[C@@H](O)[C@@H](C)CN4C(=O)[C@H]([C@@H](C)O)NC(=O)[C@H]([C@H](O)[C@@H](O)c4ccc(O)cc4)NC(=O)[C@@H]4C[C@@H](O)CN4C(=O)[C@H]([C@@H](C)O)NC3=O)cc2)cc1` ({Benzoyl(4-(4-OctO-Ph))}-[Orn(4R-OH,5R-OH)]T[Hyp][hTyr(3S-OH,4S-OH)]T[Pro(3S-OH,4S-Me)]; lactam 1-C), in the assay with Candida albicans [1], the MIC was 0.0025 µg/mL (≈ 0.00226 µM). For the same compound, the inhibition in assay [2] worked out at 81.5%. In addition, the ED50 turned out to be 0.5 mg/kg in the assay on Candida albicans [3] and 27.3 mg/kg in the assay on Candida albicans [4].
In the assay with Candida albicans [1], `C[C@@H](O)[C@@H]1NC(=O)[C@H]([C@H](O)[C@@H](O)c2ccc(O)cc2)NC(=O)[C@@H]2C[C@@H](O)CN2C(=O)[C@H]([C@@H](C)O)NC(=O)[C@@H](NC(=O)c2ccc(-c3ccc(-c4ccccc4)cc3)cc2)C[C@@H](O)[C@@H](O)NC(=O)[C@@H]2[C@@H](O)[C@@H](C)CN2C1=O` ({Benzoyl(4-(biphenyl-4-yl))}-[Orn(4R-OH,5R-OH)]T[Hyp][hTyr(3S-OH,4S-OH)]T[Pro(3S-OH,4S-Me)]; lactam 1-C) displayed an MIC of 0.078 µg/mL (≈ 0.074 µM). The same compound had an inhibition in assay [2] of 78.8%. The ED50 in the assay with Candida albicans [3] was 1.3 mg/kg; in the assay with Candida albicans [4], greater than 50 mg/kg.
In the assay with Candida albicans [1], `CCCCCOc1ccc(-c2ccc(-c3ccc(C(=O)N[C@H]4C[C@@H](O)[C@@H](O)NC(=O)[C@@H]5[C@@H](O)[C@@H](C)CN5C(=O)[C@H]([C@@H](C)O)NC(=O)[C@H]([C@H](O)[C@@H](O)c5ccc(O)cc5)NC(=O)[C@@H]5C[C@@H](O)CN5C(=O)[C@H]([C@@H](C)O)NC4=O)cc3)cc2)cc1` [ANIDULAFUNGIN] ({pTerphenylCO(4''-OnC5H11)}-[Orn(4R-OH,5R-OH)]T[Hyp][hTyr(3S-OH,4S-OH)]T[Pro(3S-OH,4S-Me)]; lactam 1-C) yielded an MIC of 0.005 µg/mL (≈ 0.00438 µM). Besides, the inhibition in assay [2] is 75%. Moreover, the ED50 is 0.3 mg/kg with Candida albicans [3] and 7.8 mg/kg in the assay on Candida albicans [4].
The corresponding values for `CCCCCCCCOc1ccc(C(=O)N[C@H]2C[C@@H](O)[C@@H](O)NC(=O)[C@@H]3[C@@H](O)[C@@H](C)CN3C(=O)[C@H]([C@@H](C)O)NC(=O)[C@H]([C@H](O)[C@@H](O)c3ccc(O)cc3)NC(=O)[C@@H]3C[C@@H](O)CN3C(=O)[C@H]([C@@H](C)O)NC2=O)cc1` [CILOFUNGIN] ({Benzoyl(4-octyloxy)}-[Orn(4R-OH,5R-OH)]T[Hyp][hTyr(3S-OH,4S-OH)]T[Pro(3S-OH,4S-Me)]; lactam 1-C) are 0.312 µg/mL (≈ 0.303 µM), 76%, 7.6 mg/kg and greater than 400 mg/kg.
